Results reported in ChEMBL document CHEMBL1154427, “Impact of dual infections on chemotherapeutic efficacy in BALB/c mice infected with major genotypes of Trypanosoma cruzi” (2007).

Assays:
Assay type in all cases: functional
[1] = tested on: Trypanosoma cruzi; assay: Antimicrobial activity against Trypanosoma cruzi infected in BALB/c mouse assessed as parasitemia remaining in fresh blood
In short: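 Tail-vein blood examined daily by light microscopy for living trypomastigotes up to day 60 after infection.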

[2] = tested on: Trypanosoma cruzi; assay: Antimicrobial activity against Trypanosoma cruzi infected in BALB/c mouse assessed as parasitemia remaining in hemoculture
In short: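 Orbital sinus blood taken 30 days after treatment was inoculated into 3 ml LIT medium and kept at 28°C. Tubes were checked for parasites at days 30, 60, 90 and 120 of culture.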

[3] = tested on: Trypanosoma cruzi; assay: Antimicrobial activity against Trypanosoma cruzi genotype 19 and genotype 39 dually infected in BALB/c mouse assessed as cure rate
In short: (§1)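 Mice counted cured when fresh blood examination, hemoculture, blood PCR, ELISA and FC-ALTA were all negative. Mice negative by parasitology and FC-ALTA but positive by ELISA were counted as dissociated and also cured. Observed cure rate per group = cured animals / total infected treated animals × 100. Each genotype combination was run in replicate batches.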

[4] = tested on: Trypanosoma cruzi; assay: Antimicrobial activity against Trypanosoma cruzi infected in BALB/c mouse assessed as parasitemia remaining by PCR method
In short: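 Orbital sinus blood taken 30 days after treatment into 6 M guanidine–0.2 M EDTA (pH 8.0), 1:2, and kept at room temperature. PCR used primers S35/S36 with 3.5 mM MgCl2: 5 min at 94°C, then 35 cycles of 95°C/65°C/72°C for 1 min each, then 10 min final extension. Products were resolved on 6% polyacrylamide with silver staining.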

[5] = tested on: Trypanosoma cruzi; assay: Antimicrobial activity against Trypanosoma cruzi infected in BALB/c mouse assessed as parasitemia remaining by ELISA
In short: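 Conventional ELISA on sera taken 2 and 3 months after treatment and stored at –20°C. Sera were tested at 1:80 in PBS against an alkaline-extract antigen of Y strain parasites grown to exponential phase in LIT medium. Bound antibody was detected with peroxidase anti-mouse IgG and read at 490 nm. Per-plate cutoff = mean of 10 negative sera + 2 SD.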

[6] = tested on: Trypanosoma cruzi; assay: Antimicrobial activity against Trypanosoma cruzi genotype 19 and genotype 32 dually infected in BALB/c mouse assessed as cure rate; in short: as §1
[7] = tested on: Trypanosoma cruzi; assay: Antimicrobial activity against Trypanosoma cruzi infected in BALB/c mouse assessed as parasitemia remaining by FC-ALTA
In short: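 Flow cytometric detection of antibodies to live trypomastigotes, microplate format, on sera taken 3 months after treatment and diluted 1:1,500. IgG was detected with FITC-labelled goat anti-mouse IgG. Read-out was percentage of positive fluorescent parasites, relative to a conjugate-only control; >20% was scored positive. Positive and negative controls ran in each batch.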

[8] = tested on: Trypanosoma cruzi; assay: Antimicrobial activity against Trypanosoma cruzi 1 infected in BALB/c mouse assessed as cure rate; in short: as §1
[9] = tested on: Trypanosoma cruzi; assay: Antimicrobial activity against Trypanosoma cruzi infected in BALB/c mouse assessed as cure rate; in short: as §1
[10] = tested on: Trypanosoma cruzi; assay: Antimicrobial activity against Trypanosoma cruzi 2 infected in BALB/c mouse assessed as cure rate; in short: as §1
[11] = tested on: Trypanosoma cruzi; assay: Antimicrobial activity against Trypanosoma cruzi and Trypanosoma cruzi 2 dually infected in BALB/c mouse assessed as cure rate; in short: as §1
[12] = tested on: Trypanosoma cruzi; assay: Antimicrobial activity against Trypanosoma cruzi 1 and Trypanosoma cruzi 2 dually infected in BALB/c mouse assessed as cure rate; in short: as §1
[13] = tested on: Trypanosoma cruzi; assay: Antimicrobial activity against Trypanosoma cruzi 1 and Trypanosoma cruzi dually infected in BALB/c mouse assessed as cure rate; in short: as §1
[14] = tested on: Trypanosoma cruzi; assay: Antimicrobial activity against Trypanosoma cruzi 1 dually infected in BALB/c mouse assessed as cure rate; in short: as §1
[15] = tested on: Trypanosoma cruzi; assay: Antimicrobial activity against Trypanosoma cruzi genotype 20 infected in BALB/c mouse assessed as cure rate; in short: as §1
[16] = tested on: Trypanosoma cruzi; assay: Antimicrobial activity against Trypanosoma cruzi genotype 19 infected in BALB/c mouse assessed as cure rate; in short: as §1
[17] = tested on: Trypanosoma cruzi; assay: Antimicrobial activity against Trypanosoma cruzi genotype 32 infected in BALB/c mouse assessed as cure rate; in short: as §1
[18] = tested on: Trypanosoma cruzi; assay: Antimicrobial activity against Trypanosoma cruzi genotype 39 infected in BALB/c mouse assessed as cure rate; in short: as §1
[19] = tested on: Trypanosoma cruzi; assay: Antimicrobial activity against Trypanosoma cruzi genotype 20 and genotype 19 dually infected in BALB/c mouse assessed as cure rate; in short: as §1
[20] = tested on: Trypanosoma cruzi; assay: Antimicrobial activity against Trypanosoma cruzi genotype 39 and genotype 32 dually infected in BALB/c mouse assessed as cure rate; in short: as §1
[21] = tested on: Trypanosoma cruzi; assay: Antimicrobial activity against Trypanosoma cruzi OPS21 cl11 and Trypanosoma cruzi MAS cl11 dually infected in BALB/c mouse assessed as cure rate; in short: as §1
[22] = tested on: Trypanosoma cruzi; assay: Antimicrobial activity against Trypanosoma cruzi Bug2148 cl1 and Trypanosoma cruzi MAS cl11 dually infected in BALB/c mouse assessed as cure rate; in short: as §1

O=C(Cn1ccnc1[N+](=O)[O-])NCc1ccccc1 [BENZNIDAZOLE]
Activity [1]: 19.8%
Activity [2]: 79.3%
Activity [3]: 25.9%
Activity [4]: 93%
Activity [5]: 96.4%
Activity [6]: 22.7%
Activity [7]: 99%
Activity [8]: 35.4%
Activity [9]: 54.4%
Activity [10]: 70%
Activity [11]: 59.1%
Activity [12]: 17.4%
Activity [13]: 24%
Activity [14]: <33%
Activity [15]: 0%
Activity [16]: 70%
Activity [17]: 70%
Activity [18]: 50%
Activity [19]: 0%
Activity [20]: 59.1%
Activity [21]: 14.3%
Activity [22]: 83.3%
